Published values pooled from the literature.
Compare with care: the assays were run in different laboratories.

SMILES | host | matrix | route | dose | notes | half-life [h]
COc1nc(-c2cc(C)c(N[C@@H](C)c3c(F)cc(F)cc3F)nn2)ccc1-n1cnc(C)c1 | male CD-1 mouse | plasma | intravenous | 1 mg/kg | single dose | 3.1
CNCCN(C)c1cc(C#N)cc(CCc2cc(C)cc(N)n2)c1 | male BALB/c mouse | brain | intravenous | 2 mg/kg |  | 24.8
CCCc1c(C2CCCCN2CCN2CCOCC2)[nH]c2cc(OC(F)(F)F)ccc12 (centres unmarked) | male mouse | plasma | oral | 30 mg/kg |  | 11
COc1nc(-c2cc(C)c(N[C@@H](C)c3cc(F)cc(F)c3)nn2)ccc1-n1cnc(C)c1 | male CD-1 mouse | plasma | intravenous | 1 mg/kg | single dose | 3.1
Cc1ccc2cncc(N3CCc4c(cc(Cn5ccnc5)cc4-c4cn(C)nc4C(F)(F)F)C3=O)c2c1 | male CD-1 mouse | plasma | oral | 50 mg/kg |  | 2
OC[C@H]1O[C@@H](c2ccc(Cl)c(Cc3ccc(O[C@H]4CCOC4)cc3)c2)[C@H](O)[C@@H](O)[C@@H]1O | CD-1 mouse | plasma | intravenous | 5 mg/kg |  | 0.16
CN1CCC[C@H](CN2c3ccccc3Sc3ccccc32)C1.Cl | mouse | plasma | intraperitoneal | 32 mg/kg | single dose | 2.82
Cn1cnc2c(F)c(Nc3ccc(Br)cc3Cl)c(C(=O)NOCCO)cc21 | nude mouse | liver | oral | 5 mg/kg | single dose, tumour-bearing | 3.5
O=C(Nc1ccc(Cl)c(Cl)c1)c1ccc(N2CCNCC2)c([N+](=O)[O-])c1 | male mouse | plasma | intravenous | 3 mg/kg |  | 3.6
COC(=O)C1=C(C)OC(C)=C(C(C)=O)C1c1ccc(Cl)c(C(F)(F)F)c1 (centres unmarked) | C57BL/6 mouse | plasma | intravenous | 10 mg/kg |  | 0.25
CC(C)Oc1c(NC(=O)c2ccc(NC(=O)[C@H](CC(N)=O)NC(=O)c3ccc(NC(=O)c4ccc(C#N)cc4)cc3)cc2)ccc(C(=O)Nc2ccc(C(=O)O)cc2)c1O | male CD-1 mouse | plasma | intravenous | 5 mg/kg | single dose | 0.98
O=C(Nc1ccc(C(F)(F)F)cc1F)N1CCC(Cc2cccc(Oc3ccc(C(F)(F)F)cn3)c2)CC1 | male Swiss mouse | blood | oral | 1 mg/kg |  | 6
Oc1nc2nonc2cc1Nc1c(F)c(F)c(C(F)(F)F)c(F)c1F | male C57BL/6 mouse | plasma | oral | 10 mg/kg |  | > 15
NC(=S)NN=Cc1ncccc1N | female C57BL/6 mouse | plasma | intravenous | 20 mg/kg |  | 1.08
CC(C)(C)c1ccc(O)c(CN(Cc2cc(C(C)(C)C)ccc2O)C2CCC(NC(N)=O)CC2)c1 (centres unmarked) | male C57BL/6 mouse | brain | oral | 10 mg/kg | single dose | 7.36
CC=Cc1ccc(O)c(OC)c1 | mouse | lung | intranasal | 100 mg/kg |  | 0.521
Cc1nc(-c2cnc(NC(C)C)n(C)c2=O)ccc1Oc1ccnc(-c2cnn(C)c2)c1 | female mouse | plasma | oral | 7.5 mg/kg | single dose | 14
COc1ccc(C(O)COc2ccc(-c3csc(-c4ccc(OCC(O)c5ccc(OC)c(OC)c5)cc4)n3)cc2)cc1OC (centres unmarked) | C57BL/6 mouse | plasma | oral | 75 mg/kg |  | 4.1
CCOc1ccc(Cc2cc([C@@H]3O[C@H](CO)[C@@H](O)[C@H](O)[C@H]3O)ccc2Cl)cc1 | male C57BL/6 mouse | plasma | intravenous | 1 mg/kg |  | 3.4
CC1(C)CC[C@]2(C(=O)O)CC[C@]3(C)C(=CC[C@@H]4[C@@]5(C)C[C@@H](O)[C@H](OC(=O)/C=C/c6ccc(O)cc6)C(C)(C)[C@@H]5CC[C@]43C)[C@@H]2C1 (relative stereo) | mouse | plasma | intraperitoneal | 85 µmol/kg | single dose | 34.3
Cc1noc(-c2ccc(CSCCC(=O)O)cc2)c1NC(=O)O[C@H](C)c1ccccc1Cl | mouse | plasma | oral | 50 mg/kg |  | 0.98
CCNc1nc2c(c(N3CC(=O)Nc4cc(OC)ccc43)n1)CCC2 | female C57BL/6 mouse | plasma | intravenous | 4 mg/kg | single dose | 0.51

SMILES | host | matrix | route | dose | notes | half-life [h]
NC[C@@H]1O[C@H](O[C@H]2[C@@H](O)[C@H](O[C@@H]3[C@@H](O)[C@H](N)C[C@H](N)[C@H]3O[C@H]3O[C@H](CO)[C@@H](O)[C@H](O)[C@H]3N)O[C@@H]2CO)[C@H](N)[C@@H](O)[C@@H]1O | male BALB/c mouse | plasma | intravenous | 15 mg/kg |  | 2.6
CNC(=O)c1cc(OC)cc2c(N3CCc4c(cc(Cn5ccnc5)cc4-c4cn(C)nc4C(F)(F)F)C3=O)ccnc12 | male CD-1 mouse | plasma | intravenous | 3 mg/kg |  | 1.1
CNC(=O)[C@H](Cc1c[nH]cn1)NC(=O)CN(CCCc1ccccc1)CC(=O)OC | male C57BL/6 mouse | plasma | intraperitoneal | 30 mg/kg |  | 0.117
COc1cc(OC)c2nccc(N3CCc4c(cc(Cn5ccnc5)cc4-c4cn(C)nc4C(F)(F)F)C3=O)c2c1 | male CD-1 mouse | plasma | oral | 50 mg/kg |  | 0.7
Cc1noc([C@H](Cc2c[nH]cn2)NC(=O)CN(CCCc2ccccc2)CC(=O)O)n1 | male C57BL/6 mouse | plasma | intraperitoneal | 30 mg/kg |  | 0.233
Nc1ccc(-c2ccncc2)cc1NC(=O)N1CCCC1 | male C57BL/6 mouse | brain | intraperitoneal | 10 mg/kg |  | 0.462
CNC(=O)c1ccccc1Nc1cc(Nc2cc(C)c(C3CCN(CCCCCCNC(=O)COc4cccc5c4C(=O)N(C4CCC(=O)NC4=O)C5=O)CC3)cc2OC(C)C)ncc1C(F)(F)F (centres unmarked) | male Swiss mouse | plasma | intraperitoneal | 10 mg/kg |  | 6.1
CCc1cc(C(=O)NC)c2nccc(N3CCc4c(cc(Cn5ccnc5)cc4-c4cn(C)nc4C(F)(F)F)C3=O)c2c1 | male CD-1 mouse | plasma | oral | 150 mg/kg |  | 1.6
COc1ccc(C[C@@H](C(=O)NO)n2cc(CNS(=O)(=O)c3ccc(-c4ccccc4)s3)nn2)cc1 | female CD-1 mouse | plasma | intraperitoneal | 50 mg/kg |  | 0.5
COc1ccc([C@@]23Oc4cc(OC)cc(OC)c4[C@]2(O)[C@H](O)[C@H](C(=O)N(C)C)[C@H]3c2ccccc2)cc1 | mouse | plasma | intravenous | 5 mg/kg |  | 1.5
C=C(C[C@H](N)C(=O)O)C(=O)NCc1ccc(F)cc1 | male CD-1 mouse | plasma | intravenous | 2.5 mg/kg |  | 0.8
CNC(=O)c1cc(Oc2ccc(NC(=O)Nc3ccc(Cl)c(C(F)(F)F)c3)c(F)c2)ccn1 | male mouse | plasma | oral | 10 mg/kg | single dose | 14.9
Cc1cc(NC(=O)c2cccc3cc(-c4cccc5[nH]nc(N)c45)ccc23)ccc1F | male CD-1 mouse | brain | oral | 10 mg/kg |  | 2.06
COc1cc2c(Nc3ccc(Cl)c(Cl)c3F)ncnc2cc1OC[C@@H]1C[C@@H]2CN(C)C[C@@H]2C1 | FVB mouse | brain | oral | 70 mg/kg | single dose | 13.3
CCc1cc(OC)c2nccc(N3CCc4c(cc(Cn5ccnc5)cc4-c4cn(C)nc4C(F)(F)F)C3=O)c2c1 | male CD-1 mouse | plasma | intravenous | 3 mg/kg |  | 0.9
Cc1cc(Nc2ccc(S(F)(F)(F)(F)F)cc2)n2ccnc2n1 | male Swiss mouse | plasma | oral | 100 mg/kg | single dose | 5.8
NCC1CCN(c2nc(-c3ccncc3)nc3sc4c(c23)CCCC4)CC1 | female CD-1 mouse | plasma | oral | 20 mg/kg |  | 7.8
COc1ccc(NC(=O)N2CCCCN3[C@H](COCCC(=O)O)[C@H](c4ccc(C#Cc5ccccc5)cc4)[C@@H]3C2)cc1 | mouse | plasma | intravenous |  |  | 2
CC[C@H](C)[C@@H]1NC(=O)[C@@](C)(NC(=O)[C@H](CCCNC(=N)N)NC(=O)[C@H](CC(C)C)NC(=O)[C@@H](NC(=O)[C@H](CCC(N)=O)NC(=O)[C@H](CC(C)C)NC(C)=O)[C@@H](C)O)CCCC=CCCC[C@@](C)(C(=O)N[C@@H](CC(C)C)C(=O)N[C@@H](Cc2ccc3ccccc3c2)C(N)=O)NC(=O)[C@H](CCCNC(=N)N)NC(=O)[C@H](CCC(N)=O)NC1=O | male BALB/c mouse | plasma | intravenous | 15 mg/kg |  | 1.8
COc1ccc2nccc(N3CCc4c(cc(Cn5ccnc5)cc4-c4cn(C)nc4C(F)(F)F)C3=O)c2c1 | male CD-1 mouse | plasma | oral | 50 mg/kg |  | 0.8
COc1ccc(NC(=O)N2CCCCN3[C@H](CO)[C@H](c4ccc(C#Cc5ccccc5)cc4)[C@@H]3C2)cc1 | mouse | plasma | intravenous |  |  | 3
CCc1ccc(Cc2cc([C@@H]3O[C@H](CO)[C@@H](O)[C@H](O)[C@H]3O)cc3c2CCC3)cc1 | male C57BL/6 mouse | plasma | oral | 3 mg/kg |  | 3.1
